Assay [1] addresses T1, Polyunsaturated fatty acid 5-lipoxygenase (Homo sapiens, UniProt P09917).
T1 sequence (P09917 whole entry): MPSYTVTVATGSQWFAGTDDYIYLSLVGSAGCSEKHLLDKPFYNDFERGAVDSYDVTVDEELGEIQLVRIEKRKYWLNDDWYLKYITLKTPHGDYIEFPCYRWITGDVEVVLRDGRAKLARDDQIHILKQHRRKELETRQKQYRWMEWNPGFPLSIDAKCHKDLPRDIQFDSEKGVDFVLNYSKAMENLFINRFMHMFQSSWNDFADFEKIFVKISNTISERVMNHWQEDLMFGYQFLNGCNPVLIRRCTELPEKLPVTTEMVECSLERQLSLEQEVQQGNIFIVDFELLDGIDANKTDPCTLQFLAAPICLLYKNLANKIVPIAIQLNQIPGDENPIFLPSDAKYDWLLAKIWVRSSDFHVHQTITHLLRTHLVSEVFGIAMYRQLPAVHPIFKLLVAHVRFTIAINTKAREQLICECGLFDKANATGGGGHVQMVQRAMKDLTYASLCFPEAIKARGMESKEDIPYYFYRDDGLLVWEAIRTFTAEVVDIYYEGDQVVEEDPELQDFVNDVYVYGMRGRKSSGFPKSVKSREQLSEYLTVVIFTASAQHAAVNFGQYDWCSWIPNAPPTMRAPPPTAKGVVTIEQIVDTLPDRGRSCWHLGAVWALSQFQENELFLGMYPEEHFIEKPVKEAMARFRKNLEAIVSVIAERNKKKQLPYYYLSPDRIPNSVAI
In words: Inhibition of human recombinant 5-lipoxygenase expressed in Escherichia coli MV1190 by cell free assay. In short, it runs like this: (§1)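 Cell-free activity assay with isolated human recombinant 5-LO. Compounds screened at 30 μM in DMSO, with 0.3% v/v DMSO as vehicle and BWA4C as positive control. IC50 taken from concentration-response curves. Means ± SE, n = 4-5.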

The target in assay [2] is T1, Polyunsaturated fatty acid 5-lipoxygenase. In words: Inhibition of 5-lipoxygenase in human neutrophils. The method in brief: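 Human neutrophils stimulated with ionophore A23187 to probe FLAP-dependent 5-LO product formation. Compounds in DMSO (vehicle 0.3% v/v) screened at 30 μM and tested in concentration-response. A FLAP inhibitor served as control. n = 4-5 for the curves.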

The target in assay [3] is Prostaglandin E synthase / mPGES-1 (Homo sapiens) (UniProt O14684). As to the kind of experiment: Inhibition of Prostaglandin E2 synthase-1 in IL1-beta stimulated microsomal fraction of human A549 cell assessed as residual activity at 30 uM. To be noted: Microsome.
The target in assay [4] is T2, Polyunsaturated fatty acid 5-lipoxygenase (Homo sapiens) (UniProt P09917).
T2 sequence (whole entry): T1 sequence (P09917 whole entry)
As to the kind of experiment: Inhibition of 5-lipoxygenase in human neutrophils assessed as residual activity at 30 uM; values are per cent of control.

Assay [5] addresses T2, Polyunsaturated fatty acid 5-lipoxygenase (Homo sapiens). In words: Inhibition of human recombinant 5-lipoxygenase expressed in Escherichia coli MV1190 assessed as residual activity at 30 uM by cell free assay. The method in brief:
as §1

Assay [6] shares this target. In words: Inhibition of 5-lipoxygenase in human neutrophils assessed as residual activity at 10 uM; values are per cent of control.
Assay [7] shares this target. In words: Inhibition of human recombinant 5-lipoxygenase expressed in Escherichia coli MV1190 assessed as residual activity at 10 uM by cell free assay; values are per cent of control.

Where only a bound is given, the exact number is not on record here.

Sequence of Prostaglandin E synthase / mPGES-1 (Homo sapiens) (O14684 whole entry, looked up): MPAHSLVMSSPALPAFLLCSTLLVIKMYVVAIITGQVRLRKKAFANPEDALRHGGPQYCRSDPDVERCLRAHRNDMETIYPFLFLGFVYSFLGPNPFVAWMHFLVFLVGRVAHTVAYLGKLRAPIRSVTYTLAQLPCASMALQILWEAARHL

As for `c1ccc(CCCn2cc(-c3ccc(-c4ccccc4COc4cccc5ccccc45)cc3)nn2)cc1`, the IC50 in assay [1] and in assay [2] was above 30 µM throughout. The remaining activity was found to be 96.8% in assay [3] and 77.4% in assay [5]. Besides, the residual activity in assay [4] worked out at 79.9%.

On to `Oc1cccc(-c2ccc(-c3cn(CSc4ccccc4)nn3)cc2)c1`, for which the IC50 in assay [1] was 27 µM; in assay [2], 0.4 µM. Also, the values for the remaining activity in assay [3] and in assay [5] were 60.1% and 48.8%, respectively. Moreover, the residual activity in assay [6] stood at 1.1%.

Take `Cc1ccccc1CCn1cc(-c2ccc(-c3ccccc3COc3cc(C(F)(F)F)ccc3Cl)cc2)nn1`: the IC50 in assay [1] and in assay [2] was above 30 µM each time. The figures for the remaining activity in assay [3] and in assay [5] were 87.9% and 82.5%, respectively. Further, the residual activity in assay [4] turned out to be 92.1%.

For the molecule `O=C(OCc1cn(CSc2ccccc2)nn1)c1ccccc1`, the IC50 in assay [1] was above 30 µM; in assay [2], 9.3 µM. The remaining activity in assay [3] was 76.1%; in assay [5], 80.8%. The residual activity in assay [4] stood at 14.6%.

For the molecule `O=C(O)c1ccc(Cn2cc(-c3ccc(-c4ccccc4)cc3)nn2)c([N+](=O)[O-])c1`, the IC50 in assay [1] amounted to 6.7 µM; in assay [2], 9.2 µM. For the same molecule, the figures for the remaining activity in assay [3] and in assay [5] were 12% and 20%, respectively. For the same molecule, the residual activity in assay [4] stood at 20.1%.

For the molecule `c1ccc(CCCn2cc(-c3ccc(-c4ccc(Oc5ccccc5)cc4)cc3)nn2)cc1`, the IC50 in assay [1] and in assay [2] was above 30 µM each time. The remaining activity in assay [3] came to 88.7%; in assay [5], 59.2%. Besides, in assay [4], the residual activity is 70.1%.

Turning to `O=C(O)c1ccc(S(=O)(=O)n2cc(-c3ccc(-c4ccccc4COc4cccc5ccccc45)cc3)nn2)cc1`, the IC50 in assay [1] came to 0.8 µM; in assay [2] it was 0.6 µM. In assay [3], the remaining activity amounted to 59.8%. The residual activity in assay [7] turned out to be 13.6%; in assay [6] it was 3.5%.

For `O=Cc1ccc(-c2c(Cc3ccccc3)nnn2CSc2ccccc2)cc1`, the values for the IC50 in assay [1] and in assay [2] were above 30 µM and 6 µM, respectively. In addition, the remaining activity amounted to 72.1% in assay [3] and 57.3% in assay [5]. The residual activity in assay [6] was 17.3%.

For the molecule `FC(F)(F)c1ccc(Cl)c(OCc2ccccc2-c2ccc(-c3cn(CCCc4ccccc4)nn3)cc2)c1`, the results for the IC50 in assay [1] and in assay [2] were 8.8 µM and above 30 µM, respectively. Besides, the figures for the remaining activity in assay [3] and in assay [5] were 91.9% and 10.1%, respectively. Besides, the residual activity in assay [4] turned out to be 52.7%.

`Cc1ccccc1CCn1cc(-c2ccc(-c3ccccc3COc3cccc4ccccc34)cc2)nn1`: the IC50 in assay [1] and in assay [2] was above 30 µM in each case. The remaining activity in assay [3] worked out at 90%; in assay [5], 78.4%. For the same molecule, the residual activity in assay [4] is 84.5%.

Turning to `CN(C)c1cccc2c(S(=O)(=O)Nc3ccc(-c4ccc(-c5cn(CCCc6ccccc6)nn5)cc4)cc3)cccc12`, the IC50 in assay [1] came to 4.1 µM; in assay [2], 2.8 µM. Further, the remaining activity was 85% in assay [3] and 5.1% in assay [5]. Further, the residual activity in assay [6] amounted to 21.2%.

As for `Cc1ccccc1CCn1cc(-c2ccc(-c3ccc(N)cc3)cc2)nn1`, the results for the IC50 in assay [1] and in assay [2] were above 30 µM and 1.7 µM, respectively. In addition, the remaining activity in assay [3] is 98.2%; in assay [5] it was 60.7%. The residual activity in assay [6] worked out at 22%.

With `Oc1ccc(-c2ccc(-c3cn(CCCc4ccccc4)nn3)cc2)cc1`, the IC50 in assay [1] and in assay [2] was above 30 µM in each case. Further, the remaining activity in assay [3] amounted to 73.6%; in assay [5], 58.4%. Moreover, the residual activity in assay [4] was 70.2%.

In the case of `c1ccc(CCCn2cc(-c3ccc(-c4cc5ccccc5c5ccccc45)cc3)nn2)cc1`, the IC50 in assay [1] and in assay [2] was above 30 µM throughout. The remaining activity in assay [3] was determined as 78.2%; in assay [5], 82.9%. Also, in assay [4], the residual activity is 85.7%.

With `Oc1ccc(-c2ccc(-c3cn(CSc4ccccc4)nn3)cc2)cc1`, the IC50 in assay [1] was above 30 µM; in assay [2] it was 0.9 µM. The remaining activity worked out at 89% in assay [3] and 62.3% in assay [5]. The residual activity in assay [6] stood at 34.8%.
